Molecular target: Hck^3D V284C (Homo sapiens, UniProt P08631, V276C)
Assay: Inhibitor IC50 determination, fluorescent SFK peptide kinase assay
Type: biochemical
Details: 1 mM ATP
In short: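 Kinase concentrations were set in the linear range by prior titration: Src3D WT or V284C at 7.5 nM, Hck3D WT or V284C at 5 nM. Kinase was incubated 30 min with test compound (30 μM top, 3-fold serial dilutions, 10 points) and 1 mM ATP in HEPES pH 7.5 buffer with MgCl2, EGTA, BSA, vanadate and BME. Then 20 μM pyrene-labelled SFK peptide was added for 2 h. Fluorescence was read at ex 344/em 405 nm, in triplicate.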

Sequence of Hck^3D V284C (P08631 81-526 V276C): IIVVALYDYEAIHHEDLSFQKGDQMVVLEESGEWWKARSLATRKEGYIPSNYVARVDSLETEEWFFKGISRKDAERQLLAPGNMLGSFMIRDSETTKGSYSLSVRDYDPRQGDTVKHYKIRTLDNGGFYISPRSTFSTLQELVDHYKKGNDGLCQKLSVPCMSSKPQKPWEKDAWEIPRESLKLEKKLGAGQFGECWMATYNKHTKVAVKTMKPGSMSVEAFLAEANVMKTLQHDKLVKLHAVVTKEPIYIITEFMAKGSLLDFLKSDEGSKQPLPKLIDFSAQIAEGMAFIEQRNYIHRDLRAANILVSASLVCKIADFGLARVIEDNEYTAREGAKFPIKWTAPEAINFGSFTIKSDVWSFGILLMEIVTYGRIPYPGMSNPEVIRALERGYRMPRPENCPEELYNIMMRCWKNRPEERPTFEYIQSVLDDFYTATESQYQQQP

SMILES	inhibition of Hck V284C (IC50, Figure 4C)
COCCn1c(/C=C(/C#N)C(=O)NC(C)C)c(-c2ccc(Cl)cc2)c2c(N)ncnc21 [compound 1, (E)- & (Z)-3-(4-Amino-5-(4-chlorophenyl)-7-(2-methoxyethyl)-7H-pyrrolo[2,3-d]pyrimidin-6-yl)-2-cyano-N-isopropylacrylamide]	potently inhibited
COCCn1c(/C=C(/C#N)C(=O)NC(C)C)c(-c2ccc(Oc3ccccc3)cc2)c2c(N)ncnc21 [compound 2, (E)- & (Z)-3-(4-Amino-7-(2-methoxyethyl)-5-(4-phenoxyphenyl)-7H-pyrrolo[2,3-d]pyrimidin-6-yl)-2-cyano-N-isopropylacrylamide]	potently inhibited

— paper PMC6474823 (Molecular cell, 2019)
